In ChEMBL document CHEMBL2396633, “Effects of cytoprotective antioxidants on lymphocytes from representative mitochondrial neurodegenerative diseases” (Bioorg Med Chem, 2013):
Calls of active or inactive are those of the source. The calls are words filed in the database; no cut-off is given here.

Tests used:
Homo sapiens [1] = species on record: Homo sapiens; experiment: Antioxidant activity in Alzheimer's disease patient AG06849 cells assessed as suppression of diethyl maleate-induced ROS generation at 0.025 to 2.5 uM preincubated for 18 hrs prior to diethyl maleate-challenge measured after 1 hr by FACS flow cytometric analysis in presence of DCFH-DA; type: functional
Procedure, shortened: (§1)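 Lymphocytes (Coriell, RPMI with 15% FBS) or CCRF-CEM cells (RPMI with 10% FBS), 2.5 × 10⁵ cells/mL, exposed to compounds for 18 h at 37 °C, then 5 mM diethyl maleate for 1 h. Cells washed in PBS, loaded with 10 µM DCFH-DA in PBS/10 mM glucose for 25 min at 37 °C in the dark. DCF read by flow cytometry (488 nm excitation, 530 nm emission). Mean ± S.E.M., three experiments in duplicate.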

GM15850 [2] = experiment: Effect on total ATP level in Friedreich's ataxia disease patient GM15850 cells at 10 uM after 48 hrs by bioluminescence assay relative to control; type: functional, Homo sapiens
Procedure, shortened: (§2)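 Lymphocytes were adapted to glucose-free RPMI with 25 mM galactose for at least one week. Cells at 2 × 10⁵ cells/mL were given compound at final 5, 10 or 25 µM for 48 h at 37 °C, 5% CO₂. Total intracellular ATP was measured by luciferase bioluminescence kit and expressed as % of untreated control.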

[3] = Effect on total ATP level in Leber's optic atrophy disease patient GM10744 cells at 10 uM after 48 hrs by bioluminescence assay relative to control; type: functional, Homo sapiens; procedure, shortened: as §2
GM15850 [4] = experiment: Cytoprotective activity against diethyl maleate-induced oxidative stress in Friedreich's ataxia disease patient GM15850 cells assessed as cell viability at 0.5 uM preincubated for 15 hrs prior to diethyl maleate-challenge measured after 6 hrs by hemocytometer-based assay; type: functional; details: Homo sapiens
Procedure, shortened: (§3)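 Cells seeded at 5 × 10⁵ cells/mL, preincubated with 0.5 or 2.5 µM compound at 37 °C, 5% CO₂, then given 5 mM diethyl maleate for 6 h. Viable cells counted by trypan blue exclusion on a hemocytometer. Viability expressed as % of untreated control. Three independent experiments in triplicate, mean ± S.E.M.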

CCRF-CEM [5] = experiment: Antioxidant activity in human CCRF-CEM cells assessed as suppression of diethyl maleate-induced ROS generation at 0.25 to 2.5 uM preincubated for 18 hrs prior to diethyl maleate-challenge measured after 1 hr by FACS flow cytometric analysis in presence of DCFH-DA; type: functional, cell-based; procedure, shortened: as §1
[6] = Effect on total ATP level in CoQ10-deficient human GM17932 cells at 5 uM after 48 hrs by bioluminescence assay relative to control; type: functional; procedure, shortened: as §2
CCRF-CEM [7] = experiment: Cytoprotective activity against diethyl maleate-induced oxidative stress in human CCRF-CEM cells assessed as cell viability at 0.5 uM preincubated for 15 hrs prior to diethyl maleate-challenge measured after 6 hrs by hemocytometer-based assay; type: functional; procedure, shortened: as §3
Homo sapiens [8] = species on record: Homo sapiens; experiment: Cytoprotective activity against diethyl maleate-induced oxidative stress in Leigh's syndrome patient GM13740 cells assessed as cell viability at 0.5 uM preincubated for 15 hrs prior to diethyl maleate-challenge measured after 6 hrs by hemocytometer-based assay; type: functional; procedure, shortened: as §3
[9] = Effect on total ATP level in CoQ10-deficient human GM17932 cells at 10 uM after 48 hrs by bioluminescence assay relative to control; type: functional; procedure, shortened: as §2
Homo sapiens [10] = species on record: Homo sapiens; experiment: Cytoprotective activity against diethyl maleate-induced oxidative stress in Parkinson's disease patient GM15010 cells assessed as cell viability at 0.5 uM preincubated for 15 hrs prior to diethyl maleate-challenge measured after 6 hrs by hemocytometer-based assay; type: functional; procedure, shortened: as §3
Homo sapiens [11] = species on record: Homo sapiens; experiment: Cytoprotective activity against diethyl maleate-induced oxidative stress in Leber's optic atrophy disease patient GM10744 cells assessed as cell viability at 0.5 uM preincubated for 15 hrs prior to diethyl maleate-challenge measured after 6 hrs by hemocytometer-based assay; type: functional; procedure, shortened: as §3
[12] = Effect on total ATP level in CoQ10-deficient human GM17932 cells at 25 uM after 48 hrs by bioluminescence assay relative to control; type: functional; procedure, shortened: as §2
[13] = Inhibition of NADH-ubiquinone oxidoreductase in bovine heart mitochondria after 5 mins by spectrophotometric analysis; design: species or system Bos taurus
Procedure, shortened: (§4)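 Bovine heart submitochondrial particles, 12 µg, incubated 5 min at 39 °C with compound in 50 mM phosphate pH 7.4, 0.25 M sucrose, 1 mM MgCl₂, 2 mM KCN, plus antimycin A. Reaction started with 50 µM NADH and 50 µM coenzyme Q₁; NADH loss read at 340 nm. K_I derived. Mean of three experiments in triplicate.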

GM15850 [14] = experiment: Effect on total ATP level in Friedreich's ataxia disease patient GM15850 cells at 25 uM after 48 hrs by bioluminescence assay relative to control; type: functional, Homo sapiens; procedure, shortened: as §2
Homo sapiens [15] = species on record: Homo sapiens; experiment: Cytoprotective activity against diethyl maleate-induced oxidative stress in Alzheimer's disease patient AG06849 cells assessed as cell viability at 0.5 uM preincubated for 15 hrs prior to diethyl maleate-challenge measured after 6 hrs by hemocytometer-based assay; type: functional; procedure, shortened: as §3
[16] = Effect on total ATP level in Leber's optic atrophy disease patient GM10744 cells at 25 uM after 48 hrs by bioluminescence assay relative to control; type: functional, Homo sapiens; procedure, shortened: as §2
Bos taurus [17] = species on record: Bos taurus; experiment: Inhibition of NADH oxidase activity of bovine heart mitochondrial […] at 5 uM after 5 mins by spectrophotometric analysis relative to control; values are per cent of control
CCRF-CEM [18] = experiment: Antioxidant activity in human CCRF-CEM cells assessed as suppression of diethyl maleate-induced ROS generation preincubated for 18 hrs prior to diethyl maleate-challenge measured after 1 hr by FACS flow cytometric analysis in presence of DCFH-DA; type: functional, cell-based; procedure, shortened: as §1
Bos taurus [19] = species on record: Bos taurus; experiment: Inhibition of NADH oxidase activity of bovine heart mitochondrial […] at 10 uM after 5 mins by spectrophotometric analysis relative to control; values are per cent of control
Bos taurus [20] = species on record: Bos taurus; experiment: Inhibition of NADH-ubiquinone oxidoreductase in bovine heart mitochondria after 5 mins by spectrophotometric analysis relative to control; procedure, shortened: as §4
Homo sapiens [21] = species on record: Homo sapiens; experiment: Antioxidant activity in Leber's optic atrophy disease patient GM10744 cells assessed as suppression of diethyl maleate-induced ROS generation at 0.025 to 2.5 uM preincubated for 18 hrs prior to diethyl maleate-challenge measured after 1 hr by FACS flow cytometric analysis in presence of DCFH-DA; type: functional; procedure, shortened: as §1
GM15850 [22] = experiment: Effect on total ATP level in Friedreich's ataxia disease patient GM15850 cells at 5 uM after 48 hrs by bioluminescence assay relative to control; type: functional, Homo sapiens; procedure, shortened: as §2
Bos taurus [23] = species on record: Bos taurus; experiment: Inhibition of NADH oxidase activity of bovine heart mitochondrial […] at 1 uM after 5 mins by spectrophotometric analysis relative to control; values are per cent of control
[24] = Effect on total ATP level in Leber's optic atrophy disease patient GM10744 cells at 5 uM after 48 hrs by bioluminescence assay relative to control; type: functional, Homo sapiens; procedure, shortened: as §2

Row | IC50 [13] | Ki [13] | residual activity (Bos taurus [17]) | residual activity (Bos taurus [19]) | Structure (SMILES) | Activity (Homo sapiens [1]) | Activity (GM15850 [2]) | Activity [3] | Activity (GM15850 [4]) | Activity (CCRF-CEM [5]) | Activity [6] | Activity (CCRF-CEM [7]) | Activity (Homo sapiens [8]) | Activity [9] | Activity (Homo sapiens [10]) | Activity (Homo sapiens [11]) | Activity [12] | Activity (GM15850 [14]) | Activity (Homo sapiens [15]) | Activity [16] | Activity (CCRF-CEM [18]) | further results
1 | 2 µM | 1.4 µM | 17.7% | 3.9% | CCCCCCCCCCc1nc(N(C)C)nc(C)c1O | Active | 74.4% | 75% | Active | Active | 105.2% | Active | Active | 97.1% | Active | Active | 72.4% | 42.2% | Active | 40.6% | Dose-dependent effect | Imax (Bos taurus [20]): 88%; Activity (Homo sapiens [21]): Active; Activity (GM15850 [22]): 83.3%; residual activity (Bos taurus [23]): 35.4%; Activity [24]: 95.6%
2 | 198 µM | 141 µM | 88.6% | 76.9% | CCCCCCCCCCCCCCCCc1nc(N(C)C)nc(C)c1O | Active | 90.3% | 95.6% | Active | Active | 108.2% | Active | Active | 103% | Active | Active | 95% | 74.7% | Active | 83.4% | Dose-dependent effect | Imax (Bos taurus [20]): 84%; Activity (Homo sapiens [21]): Active; Activity (GM15850 [22]): 95.3%; residual activity (Bos taurus [23]): 96.2%; Activity [24]: 102.7%
